Results gathered from unrelated publications.
Each line is one published result; the experiments were not run side by side.
Read-out: metabolic stability
Species: human

SMILES	system	conditions	half-life
C/C=C/C[C@H](C)[C@@H](OC)[C@@H](C)[C@H](O)C[C@H]1OC(=O)C=C[C@H]1CC	liver microsomes		6.7 min
O=C(c1ccc(F)cc1)C1CCN(CCn2c(=O)[nH]c3ccccc3c2=O)CC1	liver microsomes		38.8 min
COc1ccc(-c2ocnc2C(=O)NCCCn2cncn2)cc1Cl	liver microsomes		78.7 min
CCOC(=O)NS(=O)(=O)c1sc(CC(C)C)cc1-c1ccc2c(c1)CN(C)C(=O)C2	liver microsomes	1 µM, pH 7.4	7.8 min
CN1CCN(C(c2ccccc2)c2ccc(Cl)cc2)CC1 (racemic)	liver microsomes		> 100 min
CCS(=O)(=O)Nc1ccc(OCCOCCOCCOCCOc2ccc(NS(=O)(=O)CC)cc2-c2cn(C)c(=O)c3ccccc23)c(-c2cn(C)c(=O)c3ccccc23)c1	liver microsomes		< 2.3 min
O=C(N[C@H](Cc1c[nH]c2ccccc12)C(=O)Nc1ccncc1)c1ccc(-c2cccc(F)c2)cc1F	liver microsomes		18 min
CC(C)NCC(O)COc1cccc2ccccc12 (stereo not drawn)	liver microsomes	1 µM, pH 7.4	58.6 min
CCNc1nc2c(c(N3CC(=O)Nc4cc(OC)ccc43)n1)CCC2	liver microsomes		16.7 min
O=C(CC1Cc2ccccc2C1)N[C@H](CN1CCCC1)[C@H](O)c1ccc(OC(F)(F)F)cc1	liver microsomes	1 µM, pH 7.4	84 min
O=C(OC(C(F)(F)F)C(F)(F)F)N1CCc2ccccc2C1	liver microsomes		21 min
Cc1cnc(Nc2ccc(C(=O)NC3CCNCC3)c(F)c2)nc1Nc1cc(NS(=O)(=O)C(C)(C)C)cc(C(=O)NCCOCCOCCOCCC(=O)N2CCC(NC(=O)c3ccc(Nc4ncc(C)c(Nc5ccc(Cl)c(NS(=O)(=O)C(C)(C)C)c5)n4)cc3F)CC2)c1	liver microsomes		8.2 min
O=C(N[C@H](Cc1c[nH]c2ccccc12)C(=O)Nc1ccncc1)c1ccc(-c2cc(F)ccc2F)cc1F	liver microsomes		17 min
CCOC(=O)NS(=O)(=O)c1sc(CC(C)C)cc1-c1ccc2c(c1)CN(C(=O)OCC)C2	liver microsomes	1 µM, pH 7.4	2.3 min
O=S(=O)(Nc1cccc(-c2nnn[nH]2)c1)c1ccc(Cl)c2nonc12	liver microsomes		200 min
COc1ccc2nc3cc(Cl)ccc3c(Nc3cc(CN4CCCC4)c(O)c(CN4CCCC4)c3)c2n1	hepatocytes	1 µM	468 min
CCCCOC(=O)NS(=O)(=O)c1sc(CC(C)C)cc1-c1ccc(OC(F)(F)F)c(Cn2ccnc2)c1	liver microsomes	1 µM, pH 7.4	10 min
CC[C@@H]1C=CC(=O)O[C@@H]1C[C@@H](OC)[C@H](C)[C@H](OC)[C@@H](C)Cc1ccc(F)cc1	liver microsomes		< 2.3 min
CC(C)(C)C[C@@H]1N[C@@H](C(=O)N[C@H]2C[C@@](C)(O)C2)[C@H](c2cccc(Cl)c2F)[C@]12C(=O)Nc1cc(Cl)ccc12	liver microsomes		> 60 min
CNS(=O)(=O)Cc1ccc2[nH]cc(CCN(C)C)c2c1	hepatocytes	5 µM	448 min
O=S(=O)(Nc1cccc(-c2nnn[nH]2)c1)c1cc(Cl)c(Cl)cc1Cl	liver microsomes		88 min
Cc1cccc(-n2ncc(Br)c(Br)c2=O)c1	liver microsomes		7.1 min
CC[C@@H]1C=CC(=O)O[C@@H]1C[C@@H](O)[C@H](C)[C@H](O)[C@@H](C)Cc1ccc(F)cc1	liver microsomes		< 7.7 min
O=C1CCN(C(=O)Nc2ccc(F)c(C(F)F)c2)[C@@H]2CCCC[C@H]12	liver microsomes		> 56 min
CO[C@@H](C[C@H]1C(C)=CC[C@@H]2[C@]3(C)C[C@H](O[C@@H]4O[C@@H](C)[C@H](OC(=O)c5cccc(O)c5)[C@@H](O[C@@H]5O[C@H](CO)[C@@H](O)[C@H](O)[C@H]5NC(C)=O)[C@H]4O)[C@@H](O)C(C)(C)[C@H]3CC[C@]21C)[C@H](N)C(=O)O.O=C(O)C(F)(F)F	hepatocytes	1 µM	> 360 min
CCOC(=O)NS(=O)(=O)c1sc(CC(C)C)cc1-c1ccc2c(c1)CN(C(C)=O)C2	liver microsomes	1 µM, pH 7.4	7.8 min
NCc1ccccc1	hepatocytes	5 µM	76.3 min
